Legend:
[1] = molecular target: C-C chemokine receptor type 5 (Homo sapiens, UniProt P51681); assay: Inhibitory concentration for displacement of [125I]-MIP-1 alpha from recombinant human CC chemokine receptor 5 (CCR5) expressed in CHO cell; assay type: cell-based
Procedure, shortened: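 Competitive binding to CCR5 on CHO cell membranes, read as displacement of [125I]-labeled MIP-1α. IC50 values are means of triplicate determinations. Standard errors were normally <15% within an assay. Assay-to-assay variation was within ±2-fold, judged from a standard compound.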

[2] = system: HeLa; assay: Antiviral activities in a cell culture HIV-1 infectivity inhibition assay using HeLa cells plus 50% normal human serum; assay type: functional
[3] = system: HeLa; assay: Antiviral activities in a cell culture HIV-1 infectivity inhibition assay using HeLa cells; assay type: functional; conditions: Homo sapiens

C-C chemokine receptor type 5, sequence (P51681 whole entry): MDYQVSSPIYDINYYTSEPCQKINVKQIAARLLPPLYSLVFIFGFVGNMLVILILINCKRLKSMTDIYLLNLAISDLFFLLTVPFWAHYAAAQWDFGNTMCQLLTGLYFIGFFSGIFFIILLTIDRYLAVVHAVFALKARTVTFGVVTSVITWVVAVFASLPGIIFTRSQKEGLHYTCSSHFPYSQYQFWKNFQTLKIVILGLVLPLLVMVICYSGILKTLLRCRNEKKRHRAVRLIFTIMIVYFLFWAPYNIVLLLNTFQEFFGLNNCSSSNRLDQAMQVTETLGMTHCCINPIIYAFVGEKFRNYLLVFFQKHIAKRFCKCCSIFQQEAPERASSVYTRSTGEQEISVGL

Compound | IC50 [1] [nM] | IC90 [2] [nM] | IC90 [3] [nM]
CCn1nc(Cc2ccc(S(=O)(=O)c3ccccc3)cc2)cc1C1CCN(C[C@H]2CN([C@@H](C(=O)O)C(C)C)C[C@@H]2c2cccc(F)c2)CC1 | 1.3 | 33 | 0.4
CCn1nc(Cc2ccc(S(=O)(=O)c3ccccc3)cc2)cc1C1CCN(C[C@H]2CN([C@@H](C(=O)O)C3CCCCC3)C[C@@H]2c2cccc(F)c2)CC1 | 0.8 | 33 | 0.4
CCOc1cccc(Cc2cc(C3CCN(C[C@H]4CN([C@@H](C(=O)O)[C@@H](C)CC)C[C@@H]4c4cccc(F)c4)CC3)n(CC)n2)c1 | 0.9 | 100 | < 0.14
CCn1nc(Cc2ccc(OCc3ccccc3)cc2)cc1C1CCN(C[C@H]2CN([C@@H](C(=O)O)C(C)(C)C)C[C@@H]2c2cccc(F)c2)CC1 | 1.1 | 300 | 3.7
CCn1nc(Cc2cccnc2)cc1C1CCN(C[C@H]2CN([C@@H](C(=O)O)C(C)C)C[C@@H]2c2cccc(F)c2)CC1 | 13.1 | 300 | 11
CC[C@@H](C)[C@H](C(=O)O)N1C[C@H](CN2CCC(c3cc(Cc4ccc(OC5CC5)cc4)nn3CC)CC2)[C@@H](c2cccc(F)c2)C1 | 0.3 | 33 | < 0.14
CCn1nc(Cc2ccc(C#N)cc2)cc1C1CCN(C[C@H]2CN([C@@H](C(=O)O)C3CCCCC3)C[C@@H]2c2cccc(F)c2)CC1 | 1.7 | 11 | 0.4
CCn1nc(Cc2cccc(F)c2)cc1C1CCN(C[C@H]2CN([C@@H](C(=O)O)C3CCCCC3)C[C@@H]2c2cccc(F)c2)CC1 | 1 | 33 | < 0.14
CCn1nc(Cc2cccnc2)cc1C1CCN(C[C@H]2CN([C@@H](C(=O)O)C3CCCCC3)C[C@@H]2c2cccc(F)c2)CC1 | 3.9 | 33 | 0.4
CC[C@H](C)[C@H](C(=O)O)N1C[C@H](CN2CCC(c3cc(Cc4ccc(OCc5ccccc5)cc4)nn3CC)CC2)[C@@H](c2cccc(F)c2)C1 | 0.7 | 300 | 3.7
CCn1nc(Cc2ccc(OCC(F)(F)F)cc2)cc1C1CCN(C[C@H]2CN([C@@H](C(=O)O)C(C)(C)C)C[C@@H]2c2cccc(F)c2)CC1 | 0.6 | 100 | 1.2
CCn1nc(Cc2ccc(Oc3ccccc3)cc2)cc1C1CCN(C[C@H]2CN([C@@H](C(=O)O)C3CCCCC3)C[C@@H]2c2cccc(F)c2)CC1 | 0.5 | 100 | 1.2
CC[C@@H](C)[C@H](C(=O)O)N1C[C@H](CN2CCC(c3cc(Cc4ccccc4)nn3CC)CC2)[C@@H](c2cccc(F)c2)C1 | 0.9 | 300 | 0.4
CC[C@@H](C)[C@H](C(=O)O)N1C[C@H](CN2CCC(c3cc(Cc4ccc(C(C)(C)C)cc4)nn3CC)CC2)[C@@H](c2cccc(F)c2)C1 | 0.8 | 300 | 1.2
CC[C@@H](C)[C@H](C(=O)O)N1C[C@H](CN2CCC(c3cc(Cc4ccc(O)cc4)nn3CC)CC2)[C@@H](c2cccc(F)c2)C1 | 0.6 | 11 | < 0.14
CCn1nc(Cc2ccc(C)cc2)cc1C1CCN(C[C@H]2CN([C@@H](C(=O)O)C(C)(C)C)C[C@@H]2c2cccc(F)c2)CC1 | 0.6 | 33 | < 0.14
CCCCOc1ccc(Cc2cc(C3CCN(C[C@H]4CN([C@@H](C(=O)O)C(C)(C)C)C[C@@H]4c4cccc(F)c4)CC3)n(CC)n2)cc1 | 0.8 | 33 | 1.2
CCOc1cccc(Cc2cc(C3CCN(C[C@H]4CN([C@@H](C(=O)O)[C@H](C)CC)C[C@@H]4c4cccc(F)c4)CC3)n(CC)n2)c1 | 0.8 | > 300 | < 0.14
CCn1nc(Cc2ccc(OC3CC3)cc2)cc1C1CCN(C[C@H]2CN([C@@H](C(=O)O)C(C)C)C[C@@H]2c2cccc(F)c2)CC1 | 1 | 300 | 1.2
CCn1nc(Cc2ccc(F)cc2F)cc1C1CCN(C[C@H]2CN([C@@H](C(=O)O)C(C)C)C[C@@H]2c2cccc(F)c2)CC1 | 5 | > 300 | 100

Compound | IC50 [1] [nM] | IC90 [2] [nM] | IC90 [3] [nM]
CC[C@@H](C)[C@H](C(=O)O)N1C[C@H](CN2CCC(c3cc(Cc4cc(C(F)(F)F)cc(C(F)(F)F)c4)nn3CC)CC2)[C@@H](c2cccc(F)c2)C1 | 1.6 | > 300 | 33
CC[C@@H](C)[C@H](C(=O)O)N1C[C@H](CN2CCC(c3cc(Cc4ccc(OC(F)(F)F)cc4)nn3CC)CC2)[C@@H](c2cccc(F)c2)C1 | 0.6 | 100 | 1.2
CCOc1ccc(Cc2cc(C3CCN(C[C@H]4CN([C@@H](C(=O)O)[C@@H](C)CC)C[C@@H]4c4cccc(F)c4)CC3)n(CC)n2)cc1F | 0.7 | 11 | < 0.14
CC[C@@H](C)[C@H](C(=O)O)N1C[C@H](CN2CCC(c3cc(Cc4ccc(-c5ccccc5)cc4)nn3CC)CC2)[C@@H](c2cccc(F)c2)C1 | 0.5 | 300 | 1.2
CCn1nc(Cc2ccc(Cl)cc2)cc1C1CCN(C[C@H]2CN([C@@H](C(=O)O)C(C)C)C[C@@H]2c2cccc(F)c2)CC1 | 1.3 | 300 | 3.7
CCn1nc(Cc2ccc(OC3CC3)cc2)cc1C1CCN(C[C@H]2CN([C@@H](C(=O)O)C(C)(C)C)C[C@@H]2c2cccc(F)c2)CC1 | 0.4 | 33 | < 0.14
CCn1nc(Cc2cccc(OC)c2)cc1C1CCN(C[C@H]2CN([C@@H](C(=O)O)C(C)(C)C)C[C@@H]2c2cccc(F)c2)CC1 | 0.7 | 33 | < 0.14
CCn1nc(Cc2cc(F)cc(F)c2)cc1C1CCN(C[C@H]2CN([C@@H](C(=O)O)C3CCCCC3)C[C@@H]2c2cccc(F)c2)CC1 | 0.9 | 11 | < 0.14
CC[C@H](C)[C@H](C(=O)O)N1C[C@H](CN2CCC(c3cc(Cc4ccc(S(=O)(=O)c5ccccc5)cc4)nn3CC)CC2)[C@@H](c2cccc(F)c2)C1 | 0.6 | 11 | < 0.14
CCOc1ccc(Cc2cc(C3CCN(C[C@H]4CN([C@@H](C(=O)O)[C@H](C)CC)C[C@@H]4c4cccc(F)c4)CC3)n(CC)n2)cc1F | 0.4 | 33 | < 0.14
CC[C@@H](C)[C@H](C(=O)O)N1C[C@H](CN2CCC(c3cc(Cc4ccc(OC)c(OC)c4)nn3CC)CC2)[C@@H](c2cccc(F)c2)C1 | 2.6 | 33 | 0.4
CCn1nc(Cc2ccccc2F)cc1C1CCN(C[C@H]2CN([C@@H](C(=O)O)C(C)C)C[C@@H]2c2cccc(F)c2)CC1 | 2.2 | > 300 | 11
CCCOc1ccc(Cc2cc(C3CCN(C[C@H]4CN([C@@H](C(=O)O)C(C)(C)C)C[C@@H]4c4cccc(F)c4)CC3)n(CC)n2)cc1 | 0.8 | 300 | 0.4
CCn1nc(Cc2ccc(S(C)(=O)=O)cc2)cc1C1CCN(C[C@H]2CN([C@@H](C(=O)O)C3CCCCC3)C[C@@H]2c2cccc(F)c2)CC1 | 2.3 | 11 | 0.4
CC[C@H](C)[C@H](C(=O)O)N1C[C@H](CN2CCC(c3cc(Cc4cccc(OC)c4)nn3CC)CC2)[C@@H](c2cccc(F)c2)C1 | 1.2 | 100 | < 0.14
CCn1nc(Cc2ccc(F)cc2F)cc1C1CCN(C[C@H]2CN([C@@H](C(=O)O)C3CCCCC3)C[C@@H]2c2cccc(F)c2)CC1 | 1.5 | 33 | 0.4
CCn1nc(Cc2ccc3ccccc3c2)cc1C1CCN(C[C@H]2CN([C@@H](C(=O)O)C(C)(C)C)C[C@@H]2c2cccc(F)c2)CC1 | 0.2 | 100 | < 0.14
CC[C@@H](C)[C@H](C(=O)O)N1C[C@H](CN2CCC(c3cc(Cc4ccc(C(F)(F)F)cc4)nn3CC)CC2)[C@@H](c2cccc(F)c2)C1 | 0.5 | 100 | 0.4
CC[C@H](C)[C@H](C(=O)O)N1C[C@H](CN2CCC(c3cc(Cc4cc(C(F)(F)F)cc(C(F)(F)F)c4)nn3CC)CC2)[C@@H](c2cccc(F)c2)C1 | 2.1 | > 300 | 11

Source: ChEMBL document CHEMBL1147446, “Antagonists of human CCR5 receptor containing 4-(pyrazolyl)piperidine side chains. Part 3: SAR studies on the benzylpyrazole segment” (Bioorg Med Chem Lett, 2004)
